In ChEMBL document CHEMBL1151946, “Doxazosin-related alpha1-adrenoceptor antagonists with prostate antitumor activity” (J Med Chem, 2009):
Calls of active or inactive are those of the source. The calls are words filed in the database; no cut-off is given here.

How the values were obtained:
[1] = biological target: T1, Alpha-1D adrenergic receptor (Homo sapiens, UniProt P25100); assay: Displacement of [3H]prazosin from human Alpha-1D adrenoceptor expressed in CHO cells; assay type: cell-based
T1 sequence (P25100 whole entry): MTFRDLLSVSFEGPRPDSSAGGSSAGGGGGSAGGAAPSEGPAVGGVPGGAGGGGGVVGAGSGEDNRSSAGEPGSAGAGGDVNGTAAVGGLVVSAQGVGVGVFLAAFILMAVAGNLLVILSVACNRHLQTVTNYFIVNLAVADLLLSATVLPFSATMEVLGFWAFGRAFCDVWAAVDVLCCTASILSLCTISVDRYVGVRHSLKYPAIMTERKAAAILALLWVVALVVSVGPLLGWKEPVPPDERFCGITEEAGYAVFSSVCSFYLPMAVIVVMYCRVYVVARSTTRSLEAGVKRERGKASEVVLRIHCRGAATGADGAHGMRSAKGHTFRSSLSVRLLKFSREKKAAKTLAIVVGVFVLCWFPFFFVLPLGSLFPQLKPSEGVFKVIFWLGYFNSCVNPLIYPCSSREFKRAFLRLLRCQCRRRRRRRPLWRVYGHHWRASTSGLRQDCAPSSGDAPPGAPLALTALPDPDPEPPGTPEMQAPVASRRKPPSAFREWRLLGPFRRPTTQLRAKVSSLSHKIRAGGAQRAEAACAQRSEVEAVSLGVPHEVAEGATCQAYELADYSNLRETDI
Method in brief: (§1)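 Radioligand competition binding used [3H]prazosin on membranes of CHO cells expressing human α1a, α1b or α1d adrenoceptor. IC50 values were converted to pKi by the Cheng-Prusoff equation. Data come from two to three experiments run in triplicate, agreeing within ±20%.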

[2] = biological target: T2, Alpha-1B adrenergic receptor (Homo sapiens, UniProt P35368); assay: Displacement of [3H]prazosin from human Alpha-1B adrenoceptor expressed in CHO cells; assay type: cell-based; method in brief: as §1
T2 sequence (P35368 whole entry): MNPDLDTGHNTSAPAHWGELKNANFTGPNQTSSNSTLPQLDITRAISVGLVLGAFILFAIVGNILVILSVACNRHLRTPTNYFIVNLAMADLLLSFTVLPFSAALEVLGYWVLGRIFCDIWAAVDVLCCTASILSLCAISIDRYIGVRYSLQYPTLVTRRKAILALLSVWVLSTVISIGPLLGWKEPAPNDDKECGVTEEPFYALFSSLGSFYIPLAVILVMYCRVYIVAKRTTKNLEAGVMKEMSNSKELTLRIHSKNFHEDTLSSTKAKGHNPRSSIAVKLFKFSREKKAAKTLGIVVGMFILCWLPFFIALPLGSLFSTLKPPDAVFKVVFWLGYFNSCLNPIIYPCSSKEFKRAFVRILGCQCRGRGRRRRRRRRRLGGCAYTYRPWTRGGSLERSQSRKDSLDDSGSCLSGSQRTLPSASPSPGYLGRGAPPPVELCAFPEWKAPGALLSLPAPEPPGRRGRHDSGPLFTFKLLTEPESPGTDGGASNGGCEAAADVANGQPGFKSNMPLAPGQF

[3] = biological target: T3, Alpha-1A adrenergic receptor (Rattus norvegicus, UniProt P43140); assay: (§2) Antagonist activity at rat alpha1A adrenoceptor assessed as inhibition if norepinephrine-induced contraction of vas deference; assay type: functional; conditions: read-out: pA2 (converted)
T3 sequence (P43140 whole entry): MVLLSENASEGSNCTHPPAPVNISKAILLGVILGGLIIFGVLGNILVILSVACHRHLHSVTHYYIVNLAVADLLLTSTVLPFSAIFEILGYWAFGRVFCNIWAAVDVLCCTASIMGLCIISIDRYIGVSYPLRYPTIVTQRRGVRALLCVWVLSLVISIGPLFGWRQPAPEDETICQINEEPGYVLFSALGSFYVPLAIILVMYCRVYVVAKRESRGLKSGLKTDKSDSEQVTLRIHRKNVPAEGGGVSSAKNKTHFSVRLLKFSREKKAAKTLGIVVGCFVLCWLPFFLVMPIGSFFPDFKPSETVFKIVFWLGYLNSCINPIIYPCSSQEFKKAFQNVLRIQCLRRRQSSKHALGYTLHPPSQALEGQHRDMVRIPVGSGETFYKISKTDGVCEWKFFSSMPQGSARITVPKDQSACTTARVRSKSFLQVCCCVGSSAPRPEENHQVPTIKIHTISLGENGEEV
Method in brief: (§3)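 Isolated rat tissue contraction assay. The α1A response used vas deferens with (-)-noradrenaline as agonist, α1D used thoracic aorta with (-)-noradrenaline, and α1B used spleen with (-)-phenylephrine. pA2 values are means ± SEM over three antagonist concentrations, each tested at least four times. Where the Schild slope differed from unity, pKB was calculated by van Rossum at the lowest antagonist concentration giving log(CR−1) ≥0.5.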

[4] = biological target: T4, Alpha-1A adrenergic receptor (Homo sapiens, UniProt P35348); assay: Displacement of [3H]prazosin from human alpha1A adrenoceptor expressed in CHO cells; assay type: cell-based; method in brief: as §1
T4 sequence (P35348 whole entry): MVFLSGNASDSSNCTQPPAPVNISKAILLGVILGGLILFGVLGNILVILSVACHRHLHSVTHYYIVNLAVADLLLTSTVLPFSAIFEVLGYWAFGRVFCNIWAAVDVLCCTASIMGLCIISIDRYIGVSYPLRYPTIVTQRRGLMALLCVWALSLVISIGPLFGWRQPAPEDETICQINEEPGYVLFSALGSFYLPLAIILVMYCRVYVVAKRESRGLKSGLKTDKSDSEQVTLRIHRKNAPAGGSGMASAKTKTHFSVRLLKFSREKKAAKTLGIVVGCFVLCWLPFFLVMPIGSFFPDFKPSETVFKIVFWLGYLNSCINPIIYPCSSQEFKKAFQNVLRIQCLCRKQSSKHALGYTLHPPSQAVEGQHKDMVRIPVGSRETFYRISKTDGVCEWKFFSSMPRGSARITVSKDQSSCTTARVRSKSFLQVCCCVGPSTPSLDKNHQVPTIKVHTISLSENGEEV

PC-3 [5] = assay: Antiangiogenic activity in human PC3 cells xenografted in NU/NU mouse assessed as reduction vascularization at 1 mg/kg by immunohistochemistry; assay type: functional, organism-based; set-up: dose 1 mg/kg
Method in brief: (§4)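 Vascularization of PC-3 flank tumors from nude mice dosed orally was assessed by immunohistochemistry with rat anti-mouse CD31 monoclonal antibody as endothelial marker. Doses were 0.3, 1 and 3 mg/kg.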

PC-3 [6] = assay: Antitumor activity against human PC3 cells xenografted in NU/NU mouse at 0.3 mg/kg, po after 21 days relative to control; assay type: functional
Method in brief: (§5)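 Male nude mice carried subcutaneous left-flank tumors from injected PC-3 cells. Drug was given orally once daily for 21 consecutive days. There were five groups of six mice, treated and control. Tumor growth is reported as mean ± SEM, analysed by ANOVA and Student t-test against control.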

PC-3 [7] = assay: Antiangiogenic activity in human PC3 cells xenografted in NU/NU mouse assessed as reduction vascularization at 0.3 mg/kg by immunohistochemistry; assay type: functional, organism-based; set-up: dose 0.3 mg/kg; method in brief: as §4
LNCaP [8] = assay: Cytotoxicity against human LNCAP cells after 72 hrs by CellTitter-Glo luminescent cell viability assay; assay type: functional, cell-based
NHDF [9] = assay: Induction of apoptosis in human NHDF cells assessed as caspase 3/7 activation after 24 hrs Caspase-Glo 3/7 assay; assay type: functional, cell-based
PC-3 [10] = assay: Induction of apoptosis in human PC3 cells assessed as caspase 3/7 activation after 24 hrs by Caspase-Glo 3/7 assay; assay type: functional, cell-based; conditions: PC-3, 24 h
PC-3 [11] = assay: Antitumor activity against human PC3 cells xenografted in NU/NU mouse after 21 days; assay type: functional; method in brief: as §5
PC-3 [12] = assay: Antiangiogenic activity in human PC3 cells xenografted in NU/NU mouse assessed as reduction vascularization at 3 mg/kg by immunohistochemistry; assay type: functional, organism-based; set-up: dose 3 mg/kg; method in brief: as §4
[13] = biological target: T5, Alpha-1D adrenergic receptor (Rattus norvegicus, UniProt P23944); assay: (§6) Antagonist activity at rat Alpha-1D adrenoceptor assessed as inhibition if norepenephrine-induced contraction of thoracic aorta; assay type: functional, tissue-based; conditions: read-out: pA2 (converted); method in brief: as §3
T5 sequence (P23944 whole entry): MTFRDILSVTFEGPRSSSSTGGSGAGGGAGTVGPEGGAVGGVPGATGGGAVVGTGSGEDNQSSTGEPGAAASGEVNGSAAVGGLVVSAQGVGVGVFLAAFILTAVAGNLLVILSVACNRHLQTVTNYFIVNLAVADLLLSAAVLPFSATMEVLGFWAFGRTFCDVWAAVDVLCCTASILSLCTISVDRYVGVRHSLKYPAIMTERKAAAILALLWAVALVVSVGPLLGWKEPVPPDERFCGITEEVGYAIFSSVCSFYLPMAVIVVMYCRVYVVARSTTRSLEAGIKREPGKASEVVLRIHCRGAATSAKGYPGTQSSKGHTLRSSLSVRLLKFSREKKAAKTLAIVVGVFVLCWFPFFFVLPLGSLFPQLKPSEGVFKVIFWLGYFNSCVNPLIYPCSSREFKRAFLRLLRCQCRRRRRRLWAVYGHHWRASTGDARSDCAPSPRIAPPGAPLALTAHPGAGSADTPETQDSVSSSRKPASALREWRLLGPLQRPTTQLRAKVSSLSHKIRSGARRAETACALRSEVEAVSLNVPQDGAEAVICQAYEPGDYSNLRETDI

[14] = biological target: T6, Alpha-1B adrenergic receptor (Rattus norvegicus) (UniProt P15823); assay: Antagonist activity at rat Alpha-1B adrenoceptor assessed as inhibition if phenylephrine-induced contraction of spleen; assay type: functional, tissue-based; method in brief: as §3
T6 sequence (whole entry): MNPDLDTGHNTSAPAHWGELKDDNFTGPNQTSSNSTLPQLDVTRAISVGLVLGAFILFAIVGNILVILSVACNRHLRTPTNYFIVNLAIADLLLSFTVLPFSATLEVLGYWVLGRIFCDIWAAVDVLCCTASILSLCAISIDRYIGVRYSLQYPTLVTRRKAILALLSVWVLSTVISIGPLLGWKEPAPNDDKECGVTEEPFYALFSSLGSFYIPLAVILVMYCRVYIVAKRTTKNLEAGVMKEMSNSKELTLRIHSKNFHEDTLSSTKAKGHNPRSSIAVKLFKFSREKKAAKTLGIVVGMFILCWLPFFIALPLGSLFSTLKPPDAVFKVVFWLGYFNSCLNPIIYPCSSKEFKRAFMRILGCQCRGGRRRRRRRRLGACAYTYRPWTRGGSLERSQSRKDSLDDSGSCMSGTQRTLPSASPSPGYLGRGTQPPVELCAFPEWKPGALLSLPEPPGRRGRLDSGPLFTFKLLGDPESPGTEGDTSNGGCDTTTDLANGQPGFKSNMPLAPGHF

DU-145 [15] = assay: Cytotoxicity against human DU145 cells after 72 hrs by CellTitter-Glo luminescent cell viability assay; assay type: functional, cell-based; conditions: DU-145, 72 h
PC-3 [16] = assay: Cytotoxicity against human PC3 cells after 72 hrs by CellTitter-Glo luminescent cell viability assay; assay type: functional, cell-based; conditions: PC-3, 72 h
[17] = biological target: T7, Alpha-1A adrenergic receptor (Rattus norvegicus) (UniProt P43140); assay: as §2; assay type: functional; method in brief: as §3
T7 sequence (whole entry): T3 sequence (P43140 whole entry)

PC-3 [18] = assay: Induction of apoptosis in human PC3 cells xenografted in NU/NU mouse assessed as DNA fragmentation at 0.3 to 3 mg/kg by agarose gel electrophoresis; assay type: functional, organism-based
Method in brief: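 DNA from PC-3 subcutaneous tumors of orally treated nude mice was run on an electrophoretic gel. Apoptosis was scored as a DNA ladder pattern.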

NHDF [19] = assay: Cytotoxicity against human NHDF cells after 72 hrs by CellTitter-Glo luminescent cell viability assay; assay type: functional, cell-based
[20] = biological target: T8, Alpha-1D adrenergic receptor (Rattus norvegicus) (UniProt P23944); assay: as §6; assay type: functional, tissue-based; method in brief: as §3
T8 sequence (whole entry): T5 sequence (P23944 whole entry)

LNCaP [21] = assay: Induction of apoptosis in human LNCAP cells assessed as caspase 3/7 activation after 24 hrs Caspase-Glo 3/7 assay; assay type: functional, cell-based; conditions: lncap
DU-145 [22] = assay: Induction of apoptosis in human DU145 cells assessed as caspase 3/7 activation after 24 hrs Caspase-Glo 3/7 assay; assay type: functional, cell-based; conditions: du-145

| Compound | Ki [1] [nM] | Ki [2] [nM] | Ki [4] [nM] | IC50 (LNCaP [8]) [nM] | EC50 (NHDF [9]) [nM] | EC50 (PC-3 [10]) [nM] | pKb [14] | IC50 (DU-145 [15]) [nM] | IC50 (PC-3 [16]) [nM] | pKb [17] | IC50 (NHDF [19]) [nM] | also measured |
| --- | --- | --- | --- | --- | --- | --- | --- | --- | --- | --- | --- | --- |
| COc1cc2nc(N3CCN(C(=O)c4ccco4)[C@H]4CCCC[C@H]43)nc(N)c2cc1OC [CYCLAZOSIN] | 0.17 | 0.324 | 5.5 | – | – | – | – | – | – | – | – | Kb [3]: 1.23 nM |
| COc1cc2nc(N3CCN(C(=O)C4COc5ccccc5O4)[C@H]4CCCC[C@H]43)nc(N)c2cc1OC (relative stereo) [CYCLODOXAZOSIN] | 0.17 | 0.417 | 2.82 | 570 | > 10000 | 1860 | 8.3 | 960 | 850 | 7.21 | 1460 | Activity (PC-3 [5]): Active; Activity (PC-3 [6]): 21%; Activity (PC-3 [7]): Active; EC50 (LNCaP [8]): 1420 nM; Activity (PC-3 [11]): Dose-dependent effect; Activity (PC-3 [12]): Active; Kb [13]: 40.7 nM; EC50 (DU-145 [15]): 2600 nM; EC50 (PC-3 [16]): 1860 nM; Activity (PC-3 [18]): Active; EC50 (NHDF [19]): > 10000 nM |
| COc1cc2nc(N3CCN(C(=O)C4COc5ccccc5O4)[C@H]4CCCC[C@@H]43)nc(N)c2cc1OC (relative stereo) | 26.3 | 22.4 | 81.3 | 9750 | 10000 | 10000 | 7.14 | > 10000 | > 10000 | 5.88 | > 10000 | pKb [20]: 6.88; EC50 (LNCaP [21]): 10000 nM; EC50 (DU-145 [22]): 10000 nM |
